The nature of data set [1]: Half life of the compound in buffer. It is filed as physicochemical. The procedure, abridged:
(§1)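 Electrophile (20 μmol) incubated at 37 °C either in pH 7.4 buffer, or in DMSO-d6/D2O (5:1), with or without glutathione. Decay followed by 1H NMR kinetics. First-order rate constant kpseudo-1st taken from ln[electrophile] versus time; t1/2 = 0.693/(60×k), in min.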

Data set [2] can be described thus: Half life of the compound in GSH. It is filed as physicochemical. Particulars: GSH (glutathione). The procedure, abridged:
as §1

In data set [3] the target is T1, Fructose-1,6-bisphosphatase 1 (Homo sapiens, UniProt P09467).
T1 sequence (P09467 whole entry): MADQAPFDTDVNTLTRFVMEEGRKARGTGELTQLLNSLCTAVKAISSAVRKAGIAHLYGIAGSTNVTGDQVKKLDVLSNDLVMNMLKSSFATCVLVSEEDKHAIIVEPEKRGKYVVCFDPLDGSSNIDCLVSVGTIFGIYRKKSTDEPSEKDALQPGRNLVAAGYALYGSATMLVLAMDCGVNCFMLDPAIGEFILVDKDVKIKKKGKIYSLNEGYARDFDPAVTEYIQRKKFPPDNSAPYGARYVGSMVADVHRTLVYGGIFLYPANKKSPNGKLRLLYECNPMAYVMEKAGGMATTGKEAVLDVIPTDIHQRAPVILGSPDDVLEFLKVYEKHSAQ
As to the kind of experiment: Inhibition of human FBPase expressed Escherichia coli BL21 in by malachite green dye based spectrophotometry. In a few lines: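 His-tagged human liver FBPase expressed in E. coli BL21(DE3) and purified by Ni affinity. Phosphate released from FBP complexed with ammonium molybdate/malachite green and read at 620 nm against a KH2PO4 standard curve (2−60 μM). Initial rates at saturating substrate, fixed effector and varied inhibitor fitted to the Hill equation for IC50.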

The target in data set [4] is Epidermal growth factor receptor (Homo sapiens) (UniProt P00533). Kind of data set: Inhibition of EGFR (unknown origin) at 300 uM measured after 40 mins in presence of ATP by luminescence assay relative to control. The procedure, abridged:
(§2)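 Kinase reaction (50 μL): 40 mM Tris pH 7.4, 10 mM MgCl2, 0.1 mg/mL BSA, 1 mM DTT, 10 μM ATP, kinase and substrate, with 1% final DMSO. Run 40 min at 30 °C. Residual ATP read by Kinase-Glo Plus luminescence, inversely related to kinase activity.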

For data set [5], the species on record is Homo sapiens. As to the kind of experiment: Selectivity ratio of IC50 for human FBPase to IC50 for recombinant ALDOA (unknown origin). In a few lines:
(§3)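 Aldolase (ALDOA/B/C) IC50 by NADH-coupled assay: enzyme plus serial compound dilutions, 0.41 mM NADH and TPI in 0.1 M Tris pH 7.4/0.2 M K-acetate, 3 min at 37 °C. Started with FBP and […], A340 read every 30 s for 6 min. Ratios against the FBPase IC50 from malachite green phosphate assay (620 nm).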

The species named for data set [6] is Homo sapiens. Kind of data set: Selectivity ratio of IC50 for human FBPase to IC50 for recombinant ALDOB (unknown origin). In a few lines:
as §3

The species entered for data set [7] is Homo sapiens. Kind of data set: Selectivity ratio of IC50 for human FBPase to IC50 for recombinant ALDOC (unknown origin). The procedure, abridged:
as §3

Data set [8] is filed under the species Homo sapiens. Kind of data set: Selectivity ratio of IC50 for human FBPase to IC50 for human GAPDH. In a few lines:
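Recombinant human GAPDH (His-tag, E. coli; 0.1 mg/mL final) preincubated 30 min with compound in 10 mM sodium pyrophosphate pH 8.5 at 37 °C. Started with arsenate, 4 mM NAD+ and 12 mM G3P; A340 at 4 min. Ratio taken against FBPase IC50 from the malachite green phosphate-release assay.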

The target of data set [9] is Tyrosine-protein kinase BTK (Homo sapiens) (UniProt Q06187). Kind of data set: Inhibition of BTK (unknown origin) at 300 uM measured after 40 mins in presence of ATP by luminescence assay relative to control. In a few lines: as §2
Chain of Tyrosine-protein kinase BTK (Homo sapiens) (Q06187 whole entry): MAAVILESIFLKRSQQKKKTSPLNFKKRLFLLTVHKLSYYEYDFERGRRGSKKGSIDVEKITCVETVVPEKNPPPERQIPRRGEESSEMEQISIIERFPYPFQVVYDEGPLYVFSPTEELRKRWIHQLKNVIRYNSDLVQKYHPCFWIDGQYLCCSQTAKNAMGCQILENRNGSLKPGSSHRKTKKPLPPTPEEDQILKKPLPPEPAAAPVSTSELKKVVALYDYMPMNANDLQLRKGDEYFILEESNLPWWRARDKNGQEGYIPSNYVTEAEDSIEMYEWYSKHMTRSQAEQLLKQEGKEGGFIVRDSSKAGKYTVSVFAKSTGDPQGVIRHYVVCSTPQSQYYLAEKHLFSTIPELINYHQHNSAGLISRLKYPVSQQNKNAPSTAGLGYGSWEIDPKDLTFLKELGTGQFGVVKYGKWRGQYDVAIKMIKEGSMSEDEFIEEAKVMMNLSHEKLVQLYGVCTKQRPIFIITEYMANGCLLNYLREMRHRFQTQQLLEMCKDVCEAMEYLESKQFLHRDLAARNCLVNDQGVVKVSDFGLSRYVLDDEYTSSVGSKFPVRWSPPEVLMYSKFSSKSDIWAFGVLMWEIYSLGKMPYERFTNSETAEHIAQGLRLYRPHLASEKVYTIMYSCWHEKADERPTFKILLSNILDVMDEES
For data set [10], the system named is Mus musculus. Kind of data set: Hypoglycemic activity in ICR mouse assessed as glucose lowering effect at 30 mg/kg, ip measured after 2 to 6 hrs. Type of data set: functional, organism-based. Particulars: time 2-6 hrs. In a few lines: (§4)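 Fasted (12 h) male ICR mice received one intraperitoneal dose in 10% ricinus oil/water vehicle; metformin 250 mg/kg served as control. Food was withheld. Tail blood glucose was read by glucometer at 0, 1, 2, 4 and 6 h.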

In data set [11] the test system is Mus musculus. As to the kind of experiment: Hypoglycemic activity in 12 hrs fasted ICR mouse assessed as glucose lowering effect at 10 to 30 mg/kg, ip measured after 2 hrs. Type of data set: functional, organism-based. The conditions noted are these: dose 10-30 mg/kg. The procedure, abridged:
as §4

Data set [12] concerns Mus musculus. Kind of data set: Hypoglycemic activity in 12 hrs fasted ICR mouse assessed as reduction in blood glucose AUC (0 to 6 hrs) at 10 mg/kg, ip measured after 6 hrs. Further details: scale not given: the % may be the effect or the level left. Type of data set: functional. The procedure, abridged: (§5)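 Male ICR mice (n = 4 per group), fasted 12 h with food withheld throughout. Single ip dose in 10% ricinus oil in water; vehicle and metformin 250 mg/kg as controls. Tail-vein glucose by glucometer at 0, 1, 2, 4 and 6 h; AUC over 0−6 h calculated.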

Data set [13] deals with Mus musculus. As to the kind of experiment: Hypoglycemic activity in 12 hrs fasted ICR mouse assessed as reduction in blood glucose AUC (0 to 6 hrs) at 30 mg/kg, ip measured after 6 hrs. It is filed as functional. Further details: scale not given: the % may be the effect or the level left. The procedure, abridged: as §5
Data set [14] has as its system Mus musculus. Kind of data set: Hypoglycemic activity in 12 hrs fasted ICR mouse assessed as reduction in blood glucose AUC (0 to 2 hrs) at 10 mg/kg, ip measured after 2 hrs. Type of data set: functional. Further details: scale not given: the % may be the effect or the level left. In a few lines:
(§6)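 OGTT: 12 h-fasted ICR mice (n = 6 per group) dosed ip (10 or 30 mg/kg in 10% ricinus oil/water), with vehicle and metformin 250 mg/kg controls, 1 h before oral glucose 2 g/kg. Tail blood glucose by glucometer at 0, 0.25, 0.5, 1, 1.5 and 2 h; AUC 0−2 h computed. Food withheld.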

Data set [15] relates to Mus musculus. Kind of data set: Hypoglycemic activity in 12 hrs fasted ICR mouse assessed as reduction in blood glucose AUC (0 to 2 hrs) at 30 mg/kg, ip measured after 2 hrs. It is filed as functional. Further details: scale not given: the % may be the effect or the level left. In a few lines: as §6
The target in data set [16] is T2, Fructose-1,6-bisphosphatase 1 (Homo sapiens) (UniProt P09467).
T2 sequence (whole entry): T1 sequence (P09467 whole entry)
As to the kind of experiment: Inhibition of human FBPase in ICR mouse serum starved primary hepatocytes assessed as glucose lowering effect. It is filed as cell-based. Particulars: Hepatocyte, dose 50-300 µM. In a few lines: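 Primary mouse hepatocytes serum-starved overnight, then exposed in DMEM for 6 h to test compounds (50−300 μM), metformin 1 mM or saccharin 50 or 100 μM. Gluconeogenesis assessed as glucose in the culture medium. Mean ± SEM reported, Student's t-test versus vehicle.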

The test system of a further data set is Hepatocyte. As to the kind of experiment: Cytotoxicity in ICR mouse serum starved primary hepatocytes assessed as reduction in cell viability at 50 to 300 uM. Particulars: dose 50-300 µM. It is filed as toxicity, cell-based.
Data set [17] is described as follows: Drug uptake in 12 hrs fasted ICR mouse assessed as plasma concentration at 30 mg/kg, ip measured after 6 hrs by LC-MS/MS analysis. It is filed as ADME, organism-based. Particulars: in vivo. In a few lines:
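Plasma levels of parent and of released saccharin followed over 0−24 h after a single 30 mg/kg ip dose to 12 h-fasted male ICR mice. Plasma was obtained from K2EDTA blood (4 °C spin, stored at −70 °C) and measured by LC−MS/MS.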

For data set [18], the system named is Mus musculus. As to the kind of experiment: Hypoglycemic activity in ICR mouse assessed as improvement in glucose tolerance at 10 to 30 mg/kg, ip administered 1 hr prior to oral glucose at 2 g/kg and measured after 0.25 hr by OGTT. Particulars: dose 10-30 mg/kg.

Activity calls are given as the source filed them. A value given as a limit tells only on which side of the number the result lay.

Chain of Epidermal growth factor receptor (Homo sapiens) (P00533 whole entry): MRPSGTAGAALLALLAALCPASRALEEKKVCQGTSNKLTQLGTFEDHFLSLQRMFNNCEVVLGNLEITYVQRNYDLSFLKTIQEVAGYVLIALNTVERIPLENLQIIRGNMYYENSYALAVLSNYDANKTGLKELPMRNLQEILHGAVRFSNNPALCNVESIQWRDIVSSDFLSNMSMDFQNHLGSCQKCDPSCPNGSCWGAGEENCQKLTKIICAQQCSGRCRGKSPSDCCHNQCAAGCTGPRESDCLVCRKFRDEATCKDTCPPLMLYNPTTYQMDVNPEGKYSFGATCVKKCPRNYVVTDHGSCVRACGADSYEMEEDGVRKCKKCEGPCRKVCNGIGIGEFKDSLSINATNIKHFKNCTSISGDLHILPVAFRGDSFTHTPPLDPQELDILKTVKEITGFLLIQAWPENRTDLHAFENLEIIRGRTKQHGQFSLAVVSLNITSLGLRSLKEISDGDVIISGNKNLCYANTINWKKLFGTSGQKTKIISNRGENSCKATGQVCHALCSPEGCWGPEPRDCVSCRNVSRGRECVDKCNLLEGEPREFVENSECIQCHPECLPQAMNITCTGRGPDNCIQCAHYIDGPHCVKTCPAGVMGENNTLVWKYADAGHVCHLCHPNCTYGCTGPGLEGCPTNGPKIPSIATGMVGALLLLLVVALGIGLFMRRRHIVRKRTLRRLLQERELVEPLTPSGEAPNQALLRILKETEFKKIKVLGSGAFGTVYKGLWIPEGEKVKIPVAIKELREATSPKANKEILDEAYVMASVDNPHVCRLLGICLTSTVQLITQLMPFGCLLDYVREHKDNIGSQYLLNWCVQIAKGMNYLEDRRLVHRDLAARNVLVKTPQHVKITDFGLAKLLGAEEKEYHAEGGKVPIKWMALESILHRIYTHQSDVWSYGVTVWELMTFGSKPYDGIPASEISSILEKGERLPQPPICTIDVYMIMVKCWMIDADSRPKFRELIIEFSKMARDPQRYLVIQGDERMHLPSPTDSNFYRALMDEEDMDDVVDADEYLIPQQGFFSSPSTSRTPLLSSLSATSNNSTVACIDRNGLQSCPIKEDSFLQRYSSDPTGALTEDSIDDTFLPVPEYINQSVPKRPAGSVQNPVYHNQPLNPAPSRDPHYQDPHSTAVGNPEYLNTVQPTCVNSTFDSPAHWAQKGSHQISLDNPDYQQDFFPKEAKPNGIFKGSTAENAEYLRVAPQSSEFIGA

In the case of `O=C(NCc1ccccc1)N1C(=O)c2ccccc2S1(=O)=O`, the values for the half-life in data set [1] and in data set [2] were > 167 h and 1.02 h, respectively. This compound came in with an IC50 in data set [3] of 3.4 µM. For the same compound, the inhibition in data set [4] and in [9] was < 50% in each case. Besides, the Ratio IC50 in the data set filed under Homo sapiens [5], in the data set filed under Homo sapiens [6], in the data set filed under Homo sapiens [7] and in the data set listed under Homo sapiens [8] was > 25 throughout. For the same compound, the outcome with Mus musculus [10], in the data set on Mus musculus [11] and in the data set with Mus musculus [18] was Active. In addition, the Activity is on record as 15.3% with Mus musculus [12]; 42.4% in the data set with Mus musculus [13]; 20.2% in the data set on Mus musculus [14]; 17.7% in the data set with Mus musculus [15]; “Non-Toxic” in the data set on Hepatocyte. The inhibition result in [16] was “Active”. For the same compound, in data set [17], the Cp entry is on record as “Active”.

Broadly, the half-life is the time needed for the level to fall by half in the phase considered. A word on the IC50: it is the midpoint of a concentration-inhibition curve. The inhibition is the change of the read-out against control, counted positive when it falls.

The values are drawn from ChEMBL document CHEMBL5143731, “N-Acylamino Saccharin as an Emerging Cysteine-Directed Covalent Warhead and Its Application in the Identification of Novel FBPase Inhibitors toward Glucose Reduction” (J Med Chem, 2022).
